NR2E3 ag-1: inhibitors of NR2E3-RetCOR corepressor binding, primary screen, NR2E3 agonist project, biochemical, TR-FRET, GST-NR2E3, biotin-RetCOR; AID 2300, 2010; inhibition of corepressor binding, % at 4.78 µM; 0.12% of 320,000 active; 1536-well; Photoreceptor-specific nuclear receptor (Homo sapiens), Q9Y5X4;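 active = percent inhibition above the cutoff of mean plus 3 SD of all tested compounds, set per screening campaign, cut at about 20% in these data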
Target sequence (Q9Y5X4 whole entry, looked up): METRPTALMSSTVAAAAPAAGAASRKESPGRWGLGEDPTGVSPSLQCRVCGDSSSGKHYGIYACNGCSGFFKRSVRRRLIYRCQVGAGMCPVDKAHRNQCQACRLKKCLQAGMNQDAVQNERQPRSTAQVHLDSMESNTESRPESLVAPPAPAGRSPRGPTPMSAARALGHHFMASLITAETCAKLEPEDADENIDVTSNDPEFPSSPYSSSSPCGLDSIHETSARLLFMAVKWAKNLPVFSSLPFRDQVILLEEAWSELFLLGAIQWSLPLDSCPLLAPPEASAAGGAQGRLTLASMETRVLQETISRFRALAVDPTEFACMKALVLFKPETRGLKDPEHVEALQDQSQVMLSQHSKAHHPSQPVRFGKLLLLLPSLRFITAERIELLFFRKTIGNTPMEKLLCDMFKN
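Test system – NR2E3–RetCOR corepressor complex · Quantity – NR2E3 fusion 1.35 nM · Buffer or medium – Tris pH 7.5 · Incubation – Compound–protein incubation for 5 h at 4 °C · Technique – TR-FRET, Eu(K)-anti-GST donor, streptavidin-D2 acceptor, ex 340, em 617/671 nm · Evaluation – percent inhibition of 671/617 nm emission ratio versus biotin and DMSO controls · Plate – 1536-well format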
NR2E3 ag-2: NR2E3 agonists in two-hybrid cells, primary screen, cell-based, luminescence, CHO-S, Gal4-NCOR/VP16-NR2E3 | Photoreceptor-specific nuclear receptor (Homo sapiens), Q9Y5X4 | luciferase | inhibition of corepressor binding, % at 3.98 µM | 0.35% of 360,000 active;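 active = inhibition above the mean of all tested compounds plus 3 SD, cut at about 70% in these data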;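 also: higher means lower luciferase signal from less NR2E3 corepressor binding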
TROY NFkB inh: inhibitors of TROY-driven NF-kB signaling, primary screen, Q293 LMP1-TROYcd cells, NF-kB luciferase, uHTS; Q293 LMP1-TROYcd NF-kB luciferase reporter, 4 h; 0.98% of 360,000 active; AID 1347056, 2019; inhibition, % at 10 µM;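 active = compounds whose plate-normalised and pattern-corrected inhibition of the luciferase reporter signal at the single screening dose is 50% or more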
LMP1 NFkB inh: EBV LMP1-driven NF-kappaB luciferase reporter inhibitors, primary screen, cell-based, luminescence, single point. 0.69% of 350,000 active. inhibition, % at 12.5 µM. AID 504558, 2011. LMP1-induced NF-kappaB luciferase reporter cells; in the data active = inhibition above about 41%
HIF act: HIF pathway transcriptional activators, primary screen, cell-based, U2OS HRE-luciferase, luminescence | U2OS HRE-luciferase reporter; normalized: DMSO 0%, desferrioxamine 100% | activation, % at 7.5 µM (by protocol) | 0.32% of 300,000 active;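 active = mean activation of at least 10% of the iron chelator positive control signal, with at least half of replicates also reaching 10%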
NR2E3 ag conf: NR2E3 agonist confirmation in cells, cell-based, luminescence, CHO-S two-hybrid | CHO-S mammalian two-hybrid NR2E3-NCOR, luciferase luminescence | 51% of 2,300 active | shares compounds with NR2E3 ag-2 | inhibition, % at 3.98 µM | AID 624378, 2012;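 active = average inhibition above a cutoff equal to the mean inhibition of all tested compounds plus one SD, cut at about 70% in these data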
GAL4-VP16 luc: GAL4-VP16 reporter modulators, confirmation, counter-screen for NR2E3 agonist project, cell-based, luminescence, CHO-S, high throughput | shares compounds with NR2E3 ag-2 | CHO-S GAL4-VP16 luciferase reporter | inhibition, % at 3.98 µM | 29% of 2,300 active | AID 624379, 2012;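 active = mean inhibition above a cutoff equal to the average over all tested compounds plus one standard deviation, cut at about 70% in these data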;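 also: luciferase from a UAS reporter driven by GAL4-VP16 transactivation; higher means less reporter light so more repression of VP16 activity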
Hits are given with their value; n = inactive; x = not tested or not shown. Sampled rows, rich in hits. Any-hit rate of the full collection: about 2%.

SMILES | NR2E3 ag-1 | NR2E3 ag-2 | TROY NFkB inh | LMP1 NFkB inh | HIF act | NR2E3 ag conf | GAL4-VP16 luc
CCN1/C(=C/c2ccc3cc(C)ccc3[n+]2CC)Sc2cc(C)c(C)cc21 | x | 90.5 | n | n | x | 99.3 | 87.3
c1csc(CNc2ncnc3sccc23)c1 | n | 72.1 | n | n | n | 84.4 | n
Cc1ccc(C(C#N)c2ccc3c(C(F)(F)F)cc(C(F)(F)F)nc3n2)cc1 (stereo not drawn) | n | n | n | n | n | x | x
c1ccc(CNc2ncnc3sccc23)cc1 | n | 91.3 | n | n | n | 79.6 | n
Cc1ccc(O)c(C2=Nc3ccccc3N=C(c3ccc([N+](=O)[O-])cc3)C2)c1 | n | n | n | n | n | x | x
O=c1[nH]c2c(cnn2-c2ccc(Cl)cc2)c(=O)n1-c1cccc(Cl)c1 | n | n | n | n | n | x | x
CCCCOc1ccc(S(=O)(=O)Nc2ccc(NC(C)=O)cc2)cc1 | n | 70.2 | n | n | n | n | n
COc1cccc(C(=O)NCC(c2cccs2)N2CCOCC2)c1 (stereo not drawn) | n | n | n | n | x | x | x
Cc1cc(C(=O)N2CCCC(N3CCN(c4cccc(C(F)(F)F)c4)CC3)C2)c(C)o1 (stereo not drawn) | n | n | n | n | n | x | x
O=c1c2c([nH]n1-c1ccccc1)C[C@@H](C1CCCCC1)O[C@H]2c1ccc(F)cc1 | x | n | n | x | x | n | n
COc1ccc(CN2CCC(Oc3ccc(C(=O)N4CCCC4)cc3)CC2)c(F)c1 | n | n | n | n | n | x | x
O=C1NC(=S)S/C1=C\c1cc(Cl)ccc1Cl | x | 81 | n | n | x | 99 | n
COc1cccc(S(=O)(=O)NCc2ccc(C(=O)Nc3ccc(Cl)c(Cl)c3)cc2)c1 | n | n | n | n | n | x | x
CCN1/C(=C/c2ccc3cc(C)ccc3[n+]2CC)Sc2ccccc21 | n | 90.6 | 64.9 | n | 26.1 | 99.2 | 88.9
CNc1cncc(-c2ccc(OCCCN(C)C)nc2)n1 | x | n | n | x | x | x | x
CCCn1c(N)c(Sc2ccccc2[N+](=O)[O-])c(=O)n(CCC)c1=O | n | n | n | n | n | x | x
N#Cc1c(NCc2ccccc2)ccnc1NCc1cccnc1 | n | n | n | n | n | n | n
OC[C@@H]1CN(Cc2ccc(-c3ccccc3)cc2)C[C@H](n2cnc3c(NCc4ccncc4)ncnc32)O1 | x | n | n | x | x | 74 | n
CNC[C@@H]1Oc2cc(Br)ccc2S(=O)(=O)N([C@H](C)CO)C[C@@H]1C | x | n | n | x | x | x | x
C[C@@H]1CN([C@H](C)CO)C(=O)c2cc(Br)cnc2O[C@H]1CN(C)C(=O)Cc1ccccc1 | x | n | n | n | x | x | x
N#Cc1c(-c2ccccc2)nc(SCc2ccc(Cl)cc2)[nH]c1=O | n | 72 | 51 | n | n | n | n
Cc1cc(NCCCN2CCOCC2)n2ncc(-c3ccc(Cl)cc3)c2n1 | n | n | n | n | n | x | x
CN(Cc1ccc(Cl)cc1Cl)C(=O)c1cccc(S(=O)(=O)N2CCN(c3ccccc3)CC2)c1 | n | n | n | n | n | x | x
O=c1[nH]nnc2c1ncn2C1OC(CO)C(O)C1O (stereo not drawn) | x | n | n | x | x | n | n
